# Where two headings read alike, the source gives them in different places.
# Assays:
# [1] = system: AK-A; settings: adenosine triphosphate-competitive inhibitor; cited from earlier work
# [2] = system: HeLaS3 cells; settings: cited from earlier work
# [3] = format: in vivo, human; settings: for AUC(0-t) / Cmax / Tmax / half-life / concentration at 12 h: plasma; for Tmax: median (range); for concentration at 12 h: C12h
# Summary of the method: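 Test compound was given as oral capsules with […] water after a 2-h fast, BID Q12hr, 3–6 patients per dose level. Docetaxel 60 mg/m2 was a 1-h IV infusion 2 h beforehand. […] was sampled on Cycle 1 Day 1 (predose, 0.5–24 h after dose 1) and Day 2 (predose, 0.5–44 h after dose 4). Analysis was non-compartmental, with AUC by linear-up/log-down trapezoidal method and Cmax/Tmax by inspection.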
structure (smiles),measurement,setting,value
O=C(O)[C@]1(Cc2cccc(Nc3nccs3)n2)CC[C@@H](Oc2cccc(Cl)c2F)CC1 [MK-5108],IC50,[1],64 pM
same,apoptosis in combination with docetaxel,[2],robustly potentiated apoptosis
same,mean target trough concentration of 2 μM,"[3]; Panel 2 (CT with docetaxel), any tested dose level",not achieved
same,dose proportionality of AUC0-12h and Cmax,[3]; following the first dose,less than dose proportionally
same,dose proportionality of AUC0-12h and Cmax,"[3]; following the fourth dose, 100 to 1800 mg (Q12hr)",roughly dose proportionally
same,dose proportionality of serum concentration at 12 hours post dose (trough),"[3]; human, in vivo",roughly dose proportionally
same,shape of mean plasma concentration decline,"[3]; human, in vivo",biphasic decline
same,AUC(0-t),"[3]; human, iv, 60 mg/m2, AUC0-12h, 100 mg/day, Panel 2 (CT, docetaxel 60 mg/m^2 IV), Dose 1",7.9 ± 2 µM·h
same,AUC(0-t),"[3]; human, iv, 60 mg/m2, AUC0-12h, 100 mg/day, Panel 2 (CT, docetaxel 60 mg/m^2 IV), Dose 4",10.8 ± 3.3 µM·h
same,AUC(0-t),"[3]; human, iv, 60 mg/m2, AUC0-12h, 150 mg/day, Panel 2 (CT, docetaxel 60 mg/m^2 IV), Dose 1",15 ± 9.2 µM·h
same,AUC(0-t),"[3]; human, iv, 60 mg/m2, AUC0-12h, 150 mg/day, Panel 2 (CT, docetaxel 60 mg/m^2 IV), Dose 4",16.4 ± 8.9 µM·h
same,AUC(0-t),"[3]; human, iv, 60 mg/m2, AUC0-12h, 225 mg/day, Panel 2 (CT, docetaxel 60 mg/m^2 IV), Dose 1",18.5 ± 6.2 µM·h
same,AUC(0-t),"[3]; human, iv, 60 mg/m2, AUC0-12h, 225 mg/day, Panel 2 (CT, docetaxel 60 mg/m^2 IV), Dose 4",23.4 ± 8.8 µM·h
same,Cmax,"[3]; human, iv, 60 mg/m2, Cmax, 100 mg/day, Panel 2 (CT, docetaxel 60 mg/m^2 IV), Dose 1",2300 ± 1200 nM
same,Cmax,"[3]; human, iv, 60 mg/m2, Cmax, 100 mg/day, Panel 2 (CT, docetaxel 60 mg/m^2 IV), Dose 4",2200 ± 1000 nM
same,Cmax,"[3]; human, iv, 60 mg/m2, Cmax, 150 mg/day, Panel 2 (CT, docetaxel 60 mg/m^2 IV), Dose 1",3500 ± 2000 nM
same,Cmax,"[3]; human, iv, 60 mg/m2, Cmax, 150 mg/day, Panel 2 (CT, docetaxel 60 mg/m^2 IV), Dose 4",3200 ± 1700 nM
same,Cmax,"[3]; human, iv, 60 mg/m2, Cmax, 225 mg/day, Panel 2 (CT, docetaxel 60 mg/m^2 IV), Dose 1",5000 ± 800 nM
same,Cmax,"[3]; human, iv, 60 mg/m2, Cmax, 225 mg/day, Panel 2 (CT, docetaxel 60 mg/m^2 IV), Dose 4",5300 ± 1700 nM
same,Tmax,"[3]; human, iv, 60 mg/m2, Tmax, 100 mg/day, Panel 2 (CT, docetaxel 60 mg/m^2 IV), Dose 1",2 h
same,Tmax,"[3]; human, iv, 60 mg/m2, Tmax, 100 mg/day, Panel 2 (CT, docetaxel 60 mg/m^2 IV), Dose 4",4 h
same,Tmax,"[3]; human, iv, 60 mg/m2, Tmax, 150 mg/day, Panel 2 (CT, docetaxel 60 mg/m^2 IV), Dose 1",3.5 h
same,Tmax,"[3]; human, iv, 60 mg/m2, Tmax, 150 mg/day, Panel 2 (CT, docetaxel 60 mg/m^2 IV), Dose 4",5 h
same,Tmax,"[3]; human, iv, 60 mg/m2, Tmax, 225 mg/day, Panel 2 (CT, docetaxel 60 mg/m^2 IV), Dose 1",2 h
same,Tmax,"[3]; human, iv, 60 mg/m2, Tmax, 225 mg/day, Panel 2 (CT, docetaxel 60 mg/m^2 IV), Dose 4",3 h
same,half-life,"[3]; human, iv, 60 mg/m2, t1/2, 100 mg/day, Panel 2 (CT, docetaxel 60 mg/m^2 IV), Dose 4",13.5 ± 10.6 h
same,half-life,"[3]; human, iv, 60 mg/m2, t1/2, 150 mg/day, Panel 2 (CT, docetaxel 60 mg/m^2 IV), Dose 4",10.1 ± 5 h
same,half-life,"[3]; human, iv, 60 mg/m2, t1/2, 225 mg/day, Panel 2 (CT, docetaxel 60 mg/m^2 IV), Dose 4",9.2 ± 5.1 h
same,concentration at 12 h,"[3]; human, iv, 100 mg/day, Panel 2 (CT, docetaxel 60 mg/m^2 IV), Dose 1",150 ± 120 nM
same,concentration at 12 h,"[3]; human, iv, 100 mg/day, Panel 2 (CT, docetaxel 60 mg/m^2 IV), Dose 4",210 ± 100 nM
same,concentration at 12 h,"[3]; human, iv, 150 mg/day, Panel 2 (CT, docetaxel 60 mg/m^2 IV), Dose 1",330 ± 220 nM
same,concentration at 12 h,"[3]; human, iv, 150 mg/day, Panel 2 (CT, docetaxel 60 mg/m^2 IV), Dose 4",510 ± 370 nM
same,concentration at 12 h,"[3]; human, iv, 225 mg/day, Panel 2 (CT, docetaxel 60 mg/m^2 IV), Dose 1",460 ± 260 nM
same,concentration at 12 h,"[3]; human, iv, 225 mg/day, Panel 2 (CT, docetaxel 60 mg/m^2 IV), Dose 4",660 ± 620 nM
same,AUC(0-t),"[3]; human, oral, 200 mg/day, AUC0-12h, Panel 1 (MT), Dose 1",17.5 ± 5.6 µM·h
same,AUC(0-t),"[3]; human, oral, 200 mg/day, AUC0-12h, Panel 1 (MT), Dose 4",31.2 ± 16.3 µM·h
same,concentration at 12 h,"[3]; human, oral, 200 mg/day, Panel 1 (MT), Dose 1",350 ± 50 nM
same,concentration at 12 h,"[3]; human, oral, 200 mg/day, Panel 1 (MT), Dose 4",1920 ± 1910 nM
same,Cmax,"[3]; human, oral, 200 mg/day, Cmax, Panel 1 (MT), Dose 1",3900 ± 700 nM
same,Cmax,"[3]; human, oral, 200 mg/day, Cmax, Panel 1 (MT), Dose 4",4800 ± 1000 nM
same,Tmax,"[3]; human, oral, 200 mg/day, Tmax, Panel 1 (MT), Dose 1",4 h
same,Tmax,"[3]; human, oral, 200 mg/day, Tmax, Panel 1 (MT), Dose 4",4 h
same,half-life,"[3]; human, oral, 200 mg/day, t1/2, 200 mg/day, Panel 1 (MT), Dose 4",9.3 ± 1.2 h
same,AUC(0-t),"[3]; human, oral, 400 mg/day, AUC0-12h, Panel 1 (MT), Dose 1",27 ± 12.2 µM·h
same,AUC(0-t),"[3]; human, oral, 400 mg/day, AUC0-12h, Panel 1 (MT), Dose 4",75.7 ± 46.2 µM·h
same,concentration at 12 h,"[3]; human, oral, 400 mg/day, Panel 1 (MT), Dose 1",250 ± 130 nM
same,concentration at 12 h,"[3]; human, oral, 400 mg/day, Panel 1 (MT), Dose 4",2020 ± 1520 nM

# — paper PMC4806784 (Investigational new drugs, 2015)
